Drawing on ChEMBL document CHEMBL1147925, “First pharmacophore-based identification of androgen receptor down-regulating agents: discovery of potent anti-prostate cancer agents” (Bioorg Med Chem, 2007), this text covers EC50 and IC50 for 8 compounds.

As a reminder, the EC50 is the concentration needed to bring the measured effect to its halfway point. High values mean a less potent agent, low ones a more potent agent. As usually defined, the IC50 is the concentration at which inhibition is half-maximal. Lower therefore signals inhibition by little substance.

Assay [1] relates to LNCaP. The experiment in a line: Decrease in androgen receptor protein expression in LNCaP cells by Western blotting. In kind it is functional, cell-based. The note with it: Homo sapiens. The method, boiled down:
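Whole-cell lysates were made in 0.1M Tris/0.5% Triton X-100 with protease inhibitor, and protein was measured by Bradford. Samples were run on 10% SDS-PAGE and immunoblotted with anti-AR monoclonal AR441 (1:500), HRP secondary and ECL. Signal was normalized to β-actin, and EC50 was taken from dose-response curves.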
A general note: Immunoblotting shows a protein as a band on a membrane.

Assay [2] deals with LNCaP. The experiment in a line: Growth inhibition of human LNCaP cells after 5 days by MTT colorimetric assay. To be noted: 120 h. For orientation: Tetrazolium assays rely on reduction of a dye to a coloured formazan, in cell work by metabolically active cells.

`O=c1cc(CO)oc(C(Nc2ccccc2)c2ccccc2)c1O` (centres undefined) displayed an EC50 in the assay on LNCaP [1] of 212 µM. The same compound returned an IC50 in the assay on LNCaP [2] of 20.9 µM.

In the assay on LNCaP [1], `CCOC(=O)c1ccccc1OC(=O)Oc1ccccc1C(=O)OCC` returned an EC50 of 65.5 µM. The same compound showed an IC50 in the assay with LNCaP [2] of 4.5 µM.

For the compound `Cc1ccc(S(=O)(=O)Nc2ccc(C)cc2[N+](=O)[O-])cc1`, in the assay with LNCaP [1], a half-maximal effect (EC50) was put at 76 µM. The compound also registered an IC50 with LNCaP [2] of 39.8 µM.

For `CSc1ccc(OS(=O)(=O)c2cccc3nsnc23)cc1`, in the assay with LNCaP [1], the EC50 was determined as 17.5 µM. The compound further came in with an IC50 with LNCaP [2] of over 50 µM.

In turn, `CCN(CCO)C(C(=O)c1ccc(Cl)cc1)c1ccc(Cl)cc1` (centres undefined) gave an EC50 with LNCaP [1] of 39.5 µM. Also, in the assay on LNCaP [2], the IC50 was found to be 8.31 µM.

For the compound `O=C(CNCCCc1ccccc1)c1ccc(O)c(O)c1`, in the assay on LNCaP [1], the EC50 worked out at 43.5 µM. The compound further showed an IC50 with LNCaP [2] of 26.9 µM.

Compound `COc1cc(/C=C/C(=O)CC(=O)/C=C/c2ccc(O)c(OC)c2)ccc1O` [CURCUMIN] returned an EC50 with LNCaP [1] of 35 µM.

Turning to `O=C(O)c1ccccc1Nc1cccc(C(F)(F)F)c1` [FLUFENAMIC ACID], the EC50 with LNCaP [1] stood at 200 µM.
